Data set [1] concerns mice. Particulars: cited from earlier work.
A short description of data set [2]: Surface tension, Du Nouy ring tensiometer. It counts as physicochemical. As to conditions: aqueous solution, 25 °C; for surface tension: at 10 mM, triplicate solutions. The method in brief: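 Test compound solutions were equilibrated to 25 °C. The ring was immersed 5 mm below the surface, then retracted automatically at 5 mm/min. Between measurements the ring was rinsed with water and ethanol and flamed. Solutions were prepared in triplicate.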

A short description of data set [3]: Dynamic light scattering of aqueous solutions. It counts as physicochemical. As to conditions: 25 °C; for z-average diameter of micelles: DLS cumulant analysis, water, concentrations above the CMC, mean ± SD. The method in brief: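 He-Ne laser (632.8 nm) with backscatter detection at 173°, 25 °C, using water viscosity 0.8937 cP and refractive index 1.333. Samples diluted from stock in Milli-Q water and filtered (0.02 μm). Solvent scattering was subtracted and plotted against concentration, with the inflection taken as the CMC. Triton X-100 served as positive control and a non-amphiphilic peptide as negative control. Triplicate samples were each read three times. Z-average came from a single-exponential cumulant fit and size distribution from a multi-exponential fit.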

For data set [4] the following is noted: low, clinically relevant concentrations; cited from earlier work.
For data set [5] the following is noted: cited from earlier work.
A short description of data set [6]: Stability of CMS in solution. The class given is physicochemical. As to conditions: 0.9% saline, 25 °C, over 120 hr.

We go through four substances from article PMC2881163 (The journal of physical chemistry. B, 2010).

As a reminder, the LD50 is the dose expected to kill half of the subjects tested. Take Colistin: the LD50 in data set [1] is 217.7 mg/kg. Besides, in data set [2], the “interfacial tension after the CMC” value is given as “approximately 40 dynes/cm” and the surface tension was 35–40 mN/m. The “z-average diameter of micelles” value in data set [3] is 2.07 ± 0.3 nm.
Take Triton X-100: the “z-average diameter of micelles” value in data set [3] amounted to 8.17 ± 0.59 nm.
Take colistin methanesulfonate [CMS]: the LD50 in data set [1] was 5.43 mg/kg. In addition, in data set [4], the “conversion of CMS to colistin in plasma and urine in vivo” value is “rapid”. Also, the “conversion of CMS to colistin in buffer solutions in vitro” value in data set [5] (<100 μg/mL at 37 °C) is on record as “rapid”. Besides, in data set [5] (>70 mg/mL, relevant to commercial pharmaceutical formulations), the “stability of concentrated CMS solutions with respect to formation of colistin” value is listed as “stable for extended periods”. In addition, in data set [6] (n = 3, HPLC of colistin formed), the “conversion of CMS to colistin, initial concentration 0.052 mM” value is listed as “Rapid conversion” and the “conversion of CMS to colistin, initial concentration 0.52 mM” value is “Less rapid conversion”. Moreover, in data set [6] (n = 3, well above the CMC), the “degradation of CMS, initial concentration 5.2 mM” value is reported as “negligible” and the “degradation of CMS, initial concentration 52 mM” value was “negligible”. For the same substance, the surface tension in data set [2] is recorded as 35–40 mN/m. The “z-average diameter of micelles” value in data set [3] is about 1.98 ± 0.36 nm.
In the case of “polymyxin B nonapeptide hydrochloride [PMBN]”, the “light scattering above that of water” value in data set [3] (DLS, up to 20 mM, no reliable size data could be obtained) is reported as “negligible”.
